According to ChEMBL document CHEMBL4368898, “Tridecaptin-inspired antimicrobial peptides with activity against multidrug-resistant Gram-negative bacteria” (Medchemcomm, 2019):
Converted amounts (≈) assume the structure as drawn. Where a SMILES comes first, the peptide text is derived from it. [ ]: non-standard residue; d: D form. The star is where a group is joined. d(aIle) = CC[C@H](C)[C@@H](N)C(=O)O; dOrn = NCCC[C@@H](N)C(=O)O; dDab = NCC[C@@H](N)C(=O)O; Octanoyl = CCCCCCCC(=O)*; Orn = NCCC[C@H](N)C(=O)O; Dab = NCC[C@H](N)C(=O)O

Experiments:
Format in all cases: functional
Acinetobacter baumannii [1] = experiment: Antimicrobial activity against carbapenemase-non-producing Acinetobacter baumannii assessed as inhibition of bacterial growth incubated for 18 hrs by CLSI based serial broth dilution method
Procedure, shortened: (§1)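 MIC by microbroth dilution, run in duplicate, reported in μg mL−1 to three significant figures. The Gram-negative panel includes environmental isolates from sewage-contaminated water in Lebanon and clinical isolates from patients. Strains are classed by carbapenemase production.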

Acinetobacter baumannii [2] = experiment: Antimicrobial activity against carbapenemase-producing Acinetobacter baumannii ACM 11 assessed as inhibition of bacterial growth incubated for 18 hrs by CLSI based serial broth dilution method; settings: ACM 11, 18 h; procedure, shortened: as §1
Acinetobacter baumannii [3] = experiment: Antimicrobial activity against carbapenemase-producing Acinetobacter baumannii ACM 29 assessed as inhibition of bacterial growth incubated for 18 hrs by CLSI based serial broth dilution method; settings: ACM 29, 18 h; procedure, shortened: as §1
Enterobacter cloacae = experiment: Antimicrobial activity against carbapenemase-producing Enterobacter cloacae […] assessed as inhibition of bacterial growth incubated for 18 hrs by CLSI based serial broth dilution method; procedure, shortened: as §1
Klebsiella pneumoniae [4] = experiment: Antimicrobial activity against carbapenemase-non-producing Klebsiella pneumoniae assessed as inhibition of bacterial growth incubated for 18 hrs by CLSI based serial broth dilution method; procedure, shortened: as §1
Klebsiella pneumoniae [5] = experiment: Antimicrobial activity against carbapenemase-producing Klebsiella pneumoniae IMP 170 assessed as inhibition of bacterial growth incubated for 18 hrs by CLSI based serial broth dilution method; settings: IMP 170, 18 h; procedure, shortened: as §1
Klebsiella pneumoniae [6] = experiment: Antimicrobial activity against carbapenemase-producing Klebsiella pneumoniae IMP 177 assessed as inhibition of bacterial growth incubated for 18 hrs by CLSI based serial broth dilution method; settings: IMP 177, 18 h; procedure, shortened: as §1
Klebsiella pneumoniae [7] = experiment: Antimicrobial activity against carbapenemase-producing Klebsiella pneumoniae IMP 204 assessed as inhibition of bacterial growth incubated for 18 hrs by CLSI based serial broth dilution method; settings: IMP 204, 18 h; procedure, shortened: as §1
Klebsiella pneumoniae [8] = experiment: Antimicrobial activity against carbapenemase-producing Klebsiella pneumoniae IMP 216 assessed as inhibition of bacterial growth incubated for 18 hrs by CLSI based serial broth dilution method; settings: IMP 216, 18 h; procedure, shortened: as §1
Klebsiella pneumoniae [9] = experiment: Antimicrobial activity against carbapenemase-producing Klebsiella pneumoniae IMP 485 assessed as inhibition of bacterial growth incubated for 18 hrs by CLSI based serial broth dilution method; settings: IMP 485, 18 h; procedure, shortened: as §1
Pseudomonas oleovorans = experiment: Antimicrobial activity against carbapenemase-non-producing Pseudomonas pseudoalcaligenes assessed as inhibition of bacterial growth incubated for 18 hrs by CLSI based serial broth dilution method; settings: Ectopseudomonas oleovorans; procedure, shortened: as §1

SMILES | MIC (Acinetobacter baumannii [1]) | MIC (Acinetobacter baumannii [2]) | MIC (Acinetobacter baumannii [3]) | MIC (Enterobacter cloacae) | MIC (Klebsiella pneumoniae [4]) | MIC (Klebsiella pneumoniae [5]) | MIC (Klebsiella pneumoniae [6]) | MIC (Klebsiella pneumoniae [7]) | MIC (Klebsiella pneumoniae [8]) | MIC (Klebsiella pneumoniae [9]) | MIC (Pseudomonas oleovorans)
CCCCCCCC(=O)N[C@@H](C(=O)N[C@H](CCN)C(=O)NCC(=O)N[C@H](CO)C(=O)N[C@H](Cc1c[nH]c2ccccc12)C(=O)N[C@@H](CO)C(=O)N[C@@H](CCN)C(=O)N[C@H](CCN)C(=O)N[C@@H](Cc1ccccc1)C(=O)N[C@@H](CCC(=O)O)C(=O)N[C@H](C(=O)N[C@@H](C(=O)N[C@@H](C)C(=O)O)[C@@H](C)CC)C(C)C)C(C)C | 12.5 mg/L (≈ 8.22 µM) | 25 mg/L (≈ 16.4 µM) | 25 mg/L (≈ 16.4 µM) | 3.13 mg/L (≈ 2.06 µM) | 6.25 mg/L (≈ 4.11 µM) | 6.25 mg/L (≈ 4.11 µM) | 6.25 mg/L (≈ 4.11 µM) | 12.5 mg/L (≈ 8.22 µM) | 6.25 mg/L (≈ 4.11 µM) | 6.25 mg/L (≈ 4.11 µM) | 50 mg/L (≈ 32.9 µM)
CCCCCCCC(=O)N[C@@H](C(=O)N[C@H](CCCCN)C(=O)NCC(=O)N[C@H](CO)C(=O)N[C@H](Cc1c[nH]c2ccccc12)C(=O)N[C@@H](CO)C(=O)N[C@@H](CCCCN)C(=O)N[C@H](CCCCN)C(=O)N[C@@H](Cc1ccccc1)C(=O)N[C@@H](CCC(=O)O)C(=O)N[C@H](C(=O)N[C@@H](C(=O)N[C@@H](C)C(=O)O)[C@@H](C)CC)C(C)C)C(C)C (HELM PEPTIDE1{[CCCCCCCC(=O)[*:2]].[dV].[dK].G.[dS].[dW].S.K.[dK].F.E.V.[CC[C@H](C)[C@@H](N[*:1])C(=O)[*:2]].A}$$$$V2.0) | 6.25 mg/L (≈ 3.89 µM) | 25 mg/L (≈ 15.6 µM) | 25 mg/L (≈ 15.6 µM) | 25 mg/L (≈ 15.6 µM) | 50 mg/L (≈ 31.2 µM) | 50 mg/L (≈ 31.2 µM) | 25 mg/L (≈ 15.6 µM) | 50 mg/L (≈ 31.2 µM) | 25 mg/L (≈ 15.6 µM) | 25 mg/L (≈ 15.6 µM) | 100 mg/L (≈ 62.3 µM)
CCCCCCCC(=O)N[C@@H](C(=O)N[C@H](CCCCN)C(=O)NCC(=O)N[C@H](CO)C(=O)N[C@H](Cc1c[nH]c2ccccc12)C(=O)N[C@@H](CO)C(=O)N[C@@H](CCCCN)C(=O)N[C@H](CCCCN)C(=O)N[C@@H](Cc1ccccc1)C(=O)N[C@@H](CCC(=O)O)C(=O)N[C@H](C(=O)N[C@@H](C(=O)N[C@@H](C)C(=O)O)C(C)C)C(C)C)C(C)C (HELM PEPTIDE1{[CCCCCCCC(=O)[*:2]].[dV].[dK].G.[dS].[dW].S.K.[dK].F.E.V.[dV].A}$$$$V2.0) | > 100 mg/L | > 100 mg/L | > 100 mg/L | > 100 mg/L | > 100 mg/L | > 100 mg/L | > 100 mg/L | > 100 mg/L | > 100 mg/L | > 100 mg/L | > 100 mg/L
CCCCCCCC(=O)N[C@@H](C(=O)N[C@H](CCN)C(=O)NCC(=O)N[C@H](CO)C(=O)N[C@H](Cc1c[nH]c2ccccc12)C(=O)N[C@@H](CO)C(=O)N[C@@H](CCN)C(=O)N[C@H](CCN)C(=O)N[C@@H](Cc1ccccc1)C(=O)N[C@@H](CCC(=O)O)C(=O)N[C@H](C(=O)N[C@@H](C(=O)N[C@@H](C)C(=O)O)C(C)C)C(C)C)C(C)C (Octanoyl-[dV][dDab]G[dS][dW]S[Dab][dDab]FEV[dV]A-OH) | 25 mg/L (≈ 16.6 µM) | 100 mg/L (≈ 66.4 µM) | 50 mg/L (≈ 33.2 µM) | 6.25 mg/L (≈ 4.15 µM) | 12.5 mg/L (≈ 8.3 µM) | 12.5 mg/L (≈ 8.3 µM) | 25 mg/L (≈ 16.6 µM) | 12.5 mg/L (≈ 8.3 µM) | 12.5 mg/L (≈ 8.3 µM) | 12.5 mg/L (≈ 8.3 µM) | 50 mg/L (≈ 33.2 µM)
CCCCCCCC(=O)N[C@@H](C(=O)N[C@H](CCCCN)C(=O)NCC(=O)N[C@H](CO)C(=O)N[C@H](Cc1c[nH]c2ccccc12)C(=O)N[C@@H](CO)C(=O)N[C@@H](CCCCN)C(=O)N[C@H](CCN)C(=O)N[C@@H](Cc1ccccc1)C(=O)N[C@@H](CCC(=O)O)C(=O)N[C@H](C(=O)N[C@@H](C(=O)N[C@@H](C)C(=O)O)[C@@H](C)CC)C(C)C)C(C)C (Octanoyl-[dV][dK]G[dS][dW]SK[dDab]FEV[d(aIle)]A-OH) | 50 mg/L (≈ 31.7 µM) | 25 mg/L (≈ 15.9 µM) | 50 mg/L (≈ 31.7 µM) | 25 mg/L (≈ 15.9 µM) | 50 mg/L (≈ 31.7 µM) | 25 mg/L (≈ 15.9 µM) | 25 mg/L (≈ 15.9 µM) | 25 mg/L (≈ 15.9 µM) | 25 mg/L (≈ 15.9 µM) | 25 mg/L (≈ 15.9 µM) | 25 mg/L (≈ 15.9 µM)
CCCCCCCC(=O)N[C@@H](C(=O)N[C@H](CCCN)C(=O)NCC(=O)N[C@H](CO)C(=O)N[C@H](Cc1c[nH]c2ccccc12)C(=O)N[C@@H](CO)C(=O)N[C@@H](CCCN)C(=O)N[C@H](CCN)C(=O)N[C@@H](Cc1ccccc1)C(=O)N[C@@H](CCC(=O)O)C(=O)N[C@H](C(=O)N[C@@H](C(=O)N[C@@H](C)C(=O)O)[C@@H](C)CC)C(C)C)C(C)C (Octanoyl-[dV][dOrn]G[dS][dW]S[Orn][dDab]FEV[d(aIle)]A-OH) | 100 mg/L (≈ 64.6 µM) | 50 mg/L (≈ 32.3 µM) | 50 mg/L (≈ 32.3 µM) | 25 mg/L (≈ 16.1 µM) | 100 mg/L (≈ 64.6 µM) | 25 mg/L (≈ 16.1 µM) | 25 mg/L (≈ 16.1 µM) | 25 mg/L (≈ 16.1 µM) | 25 mg/L (≈ 16.1 µM) | 25 mg/L (≈ 16.1 µM) | 12.5 mg/L (≈ 8.07 µM)
CCCCCCCC(=O)N[C@@H](C(=O)N[C@H](CCCN)C(=O)NCC(=O)N[C@H](CO)C(=O)N[C@H](Cc1c[nH]c2ccccc12)C(=O)N[C@@H](CO)C(=O)N[C@@H](CCCN)C(=O)N[C@H](CCCN)C(=O)N[C@@H](Cc1ccccc1)C(=O)N[C@@H](CCC(=O)O)C(=O)N[C@H](C(=O)N[C@@H](C(=O)N[C@@H](C)C(=O)O)[C@@H](C)CC)C(C)C)C(C)C (Octanoyl-[dV][dOrn]G[dS][dW]S[Orn][dOrn]FEV[d(aIle)]A-OH) | 12.5 mg/L (≈ 8 µM) | 50 mg/L (≈ 32 µM) | 50 mg/L (≈ 32 µM) | 6.25 mg/L (≈ 4 µM) | 12.5 mg/L (≈ 8 µM) | 25 mg/L (≈ 16 µM) | 25 mg/L (≈ 16 µM) | 25 mg/L (≈ 16 µM) | 6.25 mg/L (≈ 4 µM) | 25 mg/L (≈ 16 µM) | 50 mg/L (≈ 32 µM)
CCCCCCCC(=O)N[C@@H](C(=O)N[C@H](CCCN)C(=O)NCC(=O)N[C@H](CO)C(=O)N[C@H](Cc1c[nH]c2ccccc12)C(=O)N[C@@H](CO)C(=O)N[C@@H](CCCN)C(=O)N[C@H](CCCN)C(=O)N[C@@H](Cc1ccccc1)C(=O)N[C@@H](CCC(=O)O)C(=O)N[C@H](C(=O)N[C@@H](C(=O)N[C@@H](C)C(=O)O)C(C)C)C(C)C)C(C)C (Octanoyl-[dV][dOrn]G[dS][dW]S[Orn][dOrn]FEV[dV]A-OH) | 25 mg/L (≈ 16.1 µM) | 25 mg/L (≈ 16.1 µM) | 50 mg/L (≈ 32.3 µM) | 12.5 mg/L (≈ 8.07 µM) | 50 mg/L (≈ 32.3 µM) | 25 mg/L (≈ 16.1 µM) | 12.5 mg/L (≈ 8.07 µM) | 12.5 mg/L (≈ 8.07 µM) | 12.5 mg/L (≈ 8.07 µM) | 12.5 mg/L (≈ 8.07 µM) | 6.25 mg/L (≈ 4.04 µM)
